Assay results published in ChEMBL document CHEMBL1125548, “Synthesis and pharmacological studies of N-substituted 6-[(2-aminoethyl)amino]-1,3-dimethyl-2,4(1H,3H)-pyrimidinediones, novel class III antiarrhythmic agents” (1992).

How the values were obtained:
Canis familiaris [1] = assay: The prolongation effect of the atrial and ventricular effective refractory period was measured before and after the administration at 0.1 mg/kg; assay type: functional, Canis lupus familiaris, Cardiac atrium; settings: dose 1.0 mg/kg; in the assay text read “1.0 mg/kg” for “0.1 mg/kg”
In short: (§1)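 In vivo, mongrel dogs of either sex (7–13 kg), anesthetized with pentobarbital sodium 30 mg/kg iv. Left femoral artery cannulated for arterial pressure, femoral vein for drug dosing. Effective refractory period measured before and after administration.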

Canis familiaris [2] = assay: The percentage change of the duration of action potential at 75% repolarization was measured before and after the administration at 3.0 ug/mL; assay type: functional, Canis lupus familiaris
In short: (§2)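 Canine right-ventricular Purkinje fibers (mongrel dogs 7–11 kg, thiopental-anesthetized) superfused with Tyrode's (pH 7.5, 36 °C, gassed 95% O2/5% CO2). Compounds diluted from 1 mM water stock and added cumulatively. Readings taken 20 min after solution exchange. Result given as percent change in action potential duration.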

Canis familiaris [3] = assay: The prolongation effect of the atrial and ventricular effective refractory period was measured before and after the administration at 0.3 mg/kg; assay type: functional, Canis lupus familiaris, Cardiac atrium; in short: as §1
Canis familiaris [4] = assay: The percentage change of the duration of action potential at 75% repolarization was measured before and after the administration at 1.0 ug/mL; assay type: functional, Canis lupus familiaris; in short: as §2
Canis familiaris [5] = assay: The prolongation effect of the atrial and ventricular effective refractory period was measured before and after the administration at 3 mg/kg; assay type: functional, Canis lupus familiaris, Cardiac atrium; in short: as §1
Canis familiaris [6] = assay: The percentage change in the effective refractory period was measured before and after the administration at 0.1 mg/kg; assay type: functional, Canis lupus familiaris; settings: dose 1.0 mg/kg; in the assay text read “1.0 mg/kg” for “0.1 mg/kg”; in short: as §1
Canis familiaris [7] = assay: Percentage change of the duration of action potential at 75% repolarization was measured before and after the administration at 10.0 ug/mL; assay type: functional, Canis lupus familiaris; in short: as §2
Canis familiaris [8] = assay: Concentration required for 50% inhibition of tachycardia induced by isoproterenol (0.5ug/mL, iv) in anesthetized dog; assay type: functional; settings: Canis lupus familiaris, read-out: ID50 (the source's name)
Canis familiaris [9] = species on record: Canis familiaris; assay: Action potential duration at 50% repolarization at 0.1(ug/mL) concentration; assay type: functional, Canis lupus familiaris
In short: (§3)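 Purkinje fibers from right ventricle of mongrel dogs (7–11 kg, thiopental sodium 30 mg/kg iv), superfused in organ bath with Tyrode's solution (pH 7.5, 95% O2/5% CO2) at 36 °C. Compounds from 1 mM aqueous stock diluted in Tyrode's, given cumulatively. Data taken 20 min after each solution change. Means ± SD of seven experiments.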

Canis familiaris [10] = species on record: Canis familiaris; assay: Maximum upstroke velocity of the compound at 0 (ug/mL) concentration; assay type: functional, Canis lupus familiaris; in short: as §3
Canis familiaris [11] = species on record: Canis familiaris; assay: Action potential duration at 50% repolarization at 0.3(ug/mL) concentration; assay type: functional, Canis lupus familiaris; in short: as §3
Canis familiaris [12] = species on record: Canis familiaris; assay: Action potential amplitude at 10(ug/mL) concentration; assay type: functional, Canis lupus familiaris; in short: as §3
Canis familiaris [13] = species on record: Canis familiaris; assay: Action potential duration at 50% repolarization at 10(ug/mL) concentration; assay type: functional, Canis lupus familiaris; in short: as §3
Canis familiaris [14] = species on record: Canis familiaris; assay: Action potential amplitude at 3(ug/mL) concentration; assay type: functional, Canis lupus familiaris; in short: as §3
Canis familiaris [15] = species on record: Canis familiaris; assay: Action potential duration at 90% repolarization at 0.1(ug/mL) concentration; assay type: functional, Canis lupus familiaris; in short: as §3
Canis familiaris [16] = species on record: Canis familiaris; assay: Action potential amplitude at 0.3(ug/mL) concentration; assay type: functional, Canis lupus familiaris; in short: as §3
Canis familiaris [17] = species on record: Canis familiaris; assay: Resting membrane potential at 1 (ug/mL) concentration; assay type: functional; settings: Canis lupus familiaris; in short: as §3
Canis familiaris [18] = species on record: Canis familiaris; assay: Action potential duration at 90% repolarization at 10(ug/mL) concentration; assay type: functional, Canis lupus familiaris; in short: as §3
Canis familiaris [19] = species on record: Canis familiaris; assay: Action potential duration at 75% repolarization at 1(ug/mL) concentration; assay type: functional, Canis lupus familiaris; in short: as §3
Canis familiaris [20] = species on record: Canis familiaris; assay: Resting membrane potential at 3(ug/mL) concentration; assay type: functional; settings: Canis lupus familiaris; in short: as §3
Canis familiaris [21] = species on record: Canis familiaris; assay: Resting membrane potential at 10 (ug/mL) concentration; assay type: functional; settings: Canis lupus familiaris; in short: as §3
Canis familiaris [22] = species on record: Canis familiaris; assay: Maximum upstroke velocity of the compound at 0.1 (ug/mL) concentration; assay type: functional, Canis lupus familiaris; in short: as §3
Canis familiaris [23] = species on record: Canis familiaris; assay: Resting membrane potential at 0.1 (ug/mL) concentration; assay type: functional; settings: Canis lupus familiaris; in short: as §3
Canis familiaris [24] = species on record: Canis familiaris; assay: Resting membrane potential at 0.3 (ug/mL) concentration; assay type: functional; settings: Canis lupus familiaris; in short: as §3
Canis familiaris [25] = species on record: Canis familiaris; assay: Action potential duration at 75% repolarization at 3(ug/mL) concentration; assay type: functional, Canis lupus familiaris; in short: as §3
Canis familiaris [26] = species on record: Canis familiaris; assay: Action potential duration at 90% repolarization at 0(ug/mL) concentration; assay type: functional, Canis lupus familiaris; in short: as §3
Canis familiaris [27] = species on record: Canis familiaris; assay: Maximum upstroke velocity of the compound at 3 (ug/mL) concentration; assay type: functional, Canis lupus familiaris; in short: as §3
Canis familiaris [28] = species on record: Canis familiaris; assay: Action potential duration at 75% repolarization at 10(ug/mL) concentration; assay type: functional, Canis lupus familiaris; in short: as §3
Canis familiaris [29] = species on record: Canis familiaris; assay: Action potential duration at 75% repolarization at 0.3(ug/mL) concentration; assay type: functional, Canis lupus familiaris; in short: as §3
Canis familiaris [30] = species on record: Canis familiaris; assay: Action potential duration at 90% repolarization at 0.3(ug/mL) concentration; assay type: functional, Canis lupus familiaris; in short: as §3
Canis familiaris [31] = species on record: Canis familiaris; assay: Action potential duration at 75% repolarization at 0(ug/mL) concentration; assay type: functional, Canis lupus familiaris; in short: as §3
Canis familiaris [32] = species on record: Canis familiaris; assay: Maximum upstroke velocity of the compound at 10 (ug/mL) concentration; assay type: functional, Canis lupus familiaris; in short: as §3
Canis familiaris [33] = species on record: Canis familiaris; assay: Action potential duration at 50% repolarization at 3(ug/mL) concentration; assay type: functional, Canis lupus familiaris; in short: as §3
Canis familiaris [34] = species on record: Canis familiaris; assay: Maximum upstroke velocity of the compound at 0.3 (ug/mL) concentration; assay type: functional, Canis lupus familiaris; in short: as §3
Canis familiaris [35] = species on record: Canis familiaris; assay: Action potential amplitude at 0.1(ug/mL) concentration; assay type: functional, Canis lupus familiaris; in short: as §3
Canis familiaris [36] = species on record: Canis familiaris; assay: Action potential duration at 90% repolarization at 3(ug/mL) concentration; assay type: functional, Canis lupus familiaris; in short: as §3
Canis familiaris [37] = species on record: Canis familiaris; assay: Action potential amplitude at 1(ug/mL) concentration; assay type: functional, Canis lupus familiaris; in short: as §3
Canis familiaris [38] = species on record: Canis familiaris; assay: Action potential amplitude at 0 (ug/mL) concentration; assay type: functional, Canis lupus familiaris; in short: as §3
Canis familiaris [39] = species on record: Canis familiaris; assay: Action potential duration at 90% repolarization at 1(ug/mL) concentration; assay type: functional, Canis lupus familiaris; in short: as §3
Canis familiaris [40] = species on record: Canis familiaris; assay: Action potential duration at 50% repolarization at 1(ug/mL) concentration; assay type: functional, Canis lupus familiaris; in short: as §3
Canis familiaris [41] = species on record: Canis familiaris; assay: Resting membrane potential at 0 (ug/mL) concentration; assay type: functional; settings: Canis lupus familiaris; in short: as §3
Canis familiaris [42] = species on record: Canis familiaris; assay: Action potential duration at 50% repolarization at 0 ug/mL concentration; assay type: functional, Canis lupus familiaris; in short: as §3
Canis familiaris [43] = species on record: Canis familiaris; assay: Maximum upstroke velocity of the compound at 1 (ug/mL) concentration; assay type: functional, Canis lupus familiaris; in short: as §3
Canis familiaris [44] = species on record: Canis familiaris; assay: Action potential duration at 75% repolarization at 0.1(ug/mL) concentration; assay type: functional, Canis lupus familiaris; in short: as §3

Cl.Cn1c(N2CCN(CCCOc3ccc(Cl)cc3)CC2)cc(=O)n(C)c1=O
ERP (Canis familiaris [1]): 13%
APD75 (Canis familiaris [2]): 25%
ERP (Canis familiaris [3]): 6.3%
APD75 (Canis familiaris [4]): 14%
ERP (Canis familiaris [5]): 24.3%

Cl.Cl.Cn1c(N2CCN(CCCOc3ccc([N+](=O)[O-])cc3)CC2)cc(=O)n(C)c1=O
ERP (Canis familiaris [6]): 15.8%
APD75 (Canis familiaris [2]): 22%
APD75 (Canis familiaris [7]): 30%
APD75 (Canis familiaris [4]): 17%

Cn1c(NCCNCC(O)COc2ccccc2F)cc(=O)n(C)c1=O (stereo unspecified)
APD75 (Canis familiaris [2]): 8.3%
APD75 (Canis familiaris [7]): 15.6%
ED50 (Canis familiaris [8]): 0.003 mg/kg
APD75 (Canis familiaris [4]): 4.1%

CN(CCN(C)c1cc(=O)n(C)c(=O)n1C)CC(O)COc1ccccc1 (stereo unspecified)
APD75 (Canis familiaris [2]): 8%
ED50 (Canis familiaris [8]): 1 mg/kg
APD75 (Canis familiaris [4]): 2.9%

Cn1c(NCCNCCCOc2ccccc2)cc(=O)n(C)c1=O
APD75 (Canis familiaris [2]): 11.9%
ED50 (Canis familiaris [8]): 0.1 mg/kg
APD75 (Canis familiaris [4]): 4%

Cl.Cn1c(N2CCN(CCCOc3ccc(NS(C)(=O)=O)cc3)CC2)cc(=O)n(C)c1=O
ERP (Canis familiaris [1]): 9.3%
APD75 (Canis familiaris [2]): 3%
APD75 (Canis familiaris [7]): 10%
ERP (Canis familiaris [3]): 7.1%
APD75 (Canis familiaris [4]): 1%
ERP (Canis familiaris [5]): 16.4%

CSc1ccccc1OCCCN1CCN(c2cc(=O)n(C)c(=O)n2C)CC1.Cl
APD75 (Canis familiaris [2]): 0%
APD75 (Canis familiaris [7]): 0%
APD75 (Canis familiaris [4]): 0%

Cl.Cn1c(N2CCN(CCCOc3ccccc3[N+](=O)[O-])CC2)cc(=O)n(C)c1=O
ERP (Canis familiaris [6]): 6.8%
APD75 (Canis familiaris [2]): 18%
APD75 (Canis familiaris [7]): 39%

CNS(=O)(=O)c1ccc(OCCCN2CCN(c3cc(=O)n(C)c(=O)n3C)CC2)cc1.Cl
APD75 (Canis familiaris [2]): 0%

CCN(CCCc1ccc([N+](=O)[O-])cc1)CCNc1cc(=O)n(C)c(=O)n1C.Cl
APD75 (Canis familiaris [2]): 16%
APD75 (Canis familiaris [4]): 11%

Cl.Cn1c(N2CCN(CCOc3ccc([N+](=O)[O-])cc3)CC2)cc(=O)n(C)c1=O
APD75 (Canis familiaris [2]): 22%
APD75 (Canis familiaris [7]): 43%
APD75 (Canis familiaris [4]): 8%

Cl.Cl.Cn1c(N2CCN(CCCOc3ccc(N)cc3)CC2)cc(=O)n(C)c1=O
APD75 (Canis familiaris [2]): 4%

Cl.Cn1c(NCCN(CCO)CCCc2ccc([N+](=O)[O-])cc2)cc(=O)n(C)c1=O
APD50 (Canis familiaris [9]): 293 ms
Max dV/dt (Canis familiaris [10]): 356 V s-1
APD50 (Canis familiaris [11]): 315 ms
APA (Canis familiaris [12]): 107 mV
APD50 (Canis familiaris [13]): 386 ms
APA (Canis familiaris [14]): 104 mV
APD75 (Canis familiaris [2]): 38%
APD90 (Canis familiaris [15]): 371 ms
APA (Canis familiaris [16]): 102 mV
RMP (Canis familiaris [17]): -87 mV
APD90 (Canis familiaris [18]): 584 ms
APD75 (Canis familiaris [19]): 428 ms
RMP (Canis familiaris [20]): -87 mV
RMP (Canis familiaris [21]): -90 mV
Max dV/dt (Canis familiaris [22]): 351 V s-1
RMP (Canis familiaris [23]): -85 mV
APD75 (Canis familiaris [4]): 22%
RMP (Canis familiaris [24]): -87 mV
APD75 (Canis familiaris [25]): 485 ms
APD90 (Canis familiaris [26]): 344 ms
Max dV/dt (Canis familiaris [27]): 341 V s-1
APD75 (Canis familiaris [28]): 529 ms
APD75 (Canis familiaris [29]): 372 ms
APD90 (Canis familiaris [30]): 409 ms
APD75 (Canis familiaris [31]): 313 ms
Max dV/dt (Canis familiaris [32]): 339 V s-1
APD50 (Canis familiaris [33]): 369 ms
Max dV/dt (Canis familiaris [34]): 348 V s-1
APA (Canis familiaris [35]): 101 mV
APD90 (Canis familiaris [36]): 533 ms
APA (Canis familiaris [37]): 103 mV
APA (Canis familiaris [38]): 104 mV
APD90 (Canis familiaris [39]): 471 ms
APD50 (Canis familiaris [40]): 349 ms
RMP (Canis familiaris [41]): -88 mV
APD50 (Canis familiaris [42]): 266 ms
Max dV/dt (Canis familiaris [43]): 344 V s-1
APD75 (Canis familiaris [44]): 340 ms
